The record followed here is ChEMBL document CHEMBL4706624, “Synthesis and evaluation of new quinazoline-benzimidazole hybrids as potent anti-microbial agents against multidrug resistant Staphylococcus aureus and Mycobacterium tuberculosis” (Eur J Med Chem, 2021).

One data set has as its system Staphylococcus aureus. The experiment in a line: Antibacterial activity against Staphylococcus aureus ATCC 29213 measured after 16 to 18 hrs. In kind it is functional. To be noted: time 16-18 hrs. The procedure, abridged: (§1)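 Broth microdilution MIC. Strains grown on MHA; a single colony was grown overnight in CA-MHB at 37 °C with shaking for 18–24 h. Cultures were diluted by OD600 to ~10⁶ cfu/mL and exposed to compound at […]. Plates were incubated at 37 °C for 16-18 h. MIC = lowest concentration with no visible growth. Levofloxacin was the reference. Three independent runs, each in duplicate.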

For another data set, the system named is Klebsiella pneumoniae. The data set can be described thus: Antibacterial activity against Klebsiella pneumoniae BAA-1705 measured after 16 to 18 hrs. Particulars: ATCC BAA-1705, time 16-18 hrs. In kind it is functional. The procedure, abridged:
as §1

Another data set has as its system Mycobacteroides chelonae. The data set can be described thus: Antimycobacterial activity against Mycobacterium chelonae ATCC 35752 by broth microdilution method. In kind it is functional. The procedure, abridged:
(§2)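 Broth microdilution MIC in Middlebrook 7H9 with 10% ADC-Tween-80 (BSA, dextrose, 0.2% glycerol, 0.05% Tween-80). Inoculum ~10⁶ cfu/mL set by OD600. Compounds were twofold serially diluted, 0.0064–0.00005 g/100 mL (DMSO stocks). Presto blue resazurin dye was used as read-out. MIC = lowest concentration inhibiting visible growth. Triplicate runs, each in duplicate.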
In general terms: Broth dilution looks for growth in wells or tubes with falling amounts of substance.

The subject of data set [1] is Mycolicibacterium fortuitum. The experiment in a line: Antimycobacterial activity against Mycobacterium fortuitum ATCC 6841 by broth microdilution method. In kind it is functional. The procedure, abridged: as §2
The test system of another data set is Escherichia coli. The data set can be described thus: Antibacterial activity against Escherichia coli ATCC 25922 measured after 16 to 18 hrs. In kind it is functional. To be noted: time 16-18 hrs. The procedure, abridged:
as §1

The subject of another data set is Acinetobacter baumannii. The data set can be described thus: Antibacterial activity against Acinetobacter baumannii BAA1605 measured after 16 to 18 hrs. In kind it is functional. Particulars: time 16-18 hrs. The procedure, abridged: as §1
The test system of a further data set is Pseudomonas aeruginosa. The experiment in a line: Antibacterial activity against Pseudomonas aeruginosa ATCC 27853 measured after 16 to 18 hrs. Particulars: time 16-18 hrs. In kind it is functional. The procedure, abridged:
as §1

The subject of data set [2] is Mycobacteroides abscessus. The data set can be described thus: Antimycobacterial activity against Mycobacterium abscessus ATCC 19977 by broth microdilution method. In kind it is functional. The procedure, abridged:
as §2

Data set [3] relates to Mycobacterium tuberculosis. The data set can be described thus: Antitubercular activity against Mycobacterium tuberculosis H37Rv ATCC 27294 measured after 7 days by broth microdilution method. In kind it is functional. Particulars: H37Rv ATCC 27294, 168 h, time 7 day. The procedure, abridged:
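H37Rv in Middlebrook 7H9 with 10% ADC, 0.2% glycerol, 0.05% Tween-80. Inoculum ~10⁶ cfu/mL set by OD600. Twofold serial dilutions, 0.0064–0.00005 g/100 mL. Incubated at 37 °C for 7 days, then Presto blue resazurin read-out. MIC = lowest concentration inhibiting visible growth. Triplicate runs, each in duplicate.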

Data set [4] is described as follows: Selectivity index, ratio of CC50 for cytotoxicity against African green monkey Vero cells to MIC for antibacterial activity against Staphylococcus aureus ATCC 29213. In kind it is toxicity, cell-based. To be noted: read-out: Selectivity Index. Put shortly: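 SI = Vero CC50 (MTT, 72 h) divided by MIC against S. aureus ATCC 29213 (CA-MHB broth microdilution, 16-18 h, 37 °C).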

A short description of data set [5]: Cytotoxicity against African green monkey Vero cells assessed as reduction in cell viability measured after 72 hrs by MTT assay. In kind it is cell-based. To be noted: chlorocebus sabaeus. The procedure, abridged:
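Vero cells (ATCC CCL-81), ~10³ cells/well, held 24 h at 37 °C in 5% CO₂. Compound at 100–5 mg/L for 72 h. MTT was added for 4 h, formazan dissolved in DMSO, OD read at 540 nm. CC50 = concentration giving 50% viability reduction. Doxorubicin was the positive control. Triplicate.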
In general terms: Formazan colour is commonly taken as a measure of viable cells.

In general, MIC refers to the least concentration at which growth counts as inhibited. By CC50 is commonly meant the concentration at which the toxic effect on the cells reaches its halfway point.

Converted amounts (≈) assume the structure as drawn.

Consider `FC(F)(F)c1nc2ccc(Nc3nc(-c4cccs4)nc4ccccc34)cc2[nH]1`, for which the minimum inhibitory concentration (MIC) was 64 µg/mL (≈ 156 µM) in the data set on Staphylococcus aureus; more than 64 µg/mL with Klebsiella pneumoniae; more than 64 µg/mL with Mycobacteroides chelonae; more than 64 µg/mL in [1]; more than 64 µg/mL with Escherichia coli; more than 64 µg/mL against Acinetobacter baumannii. Besides, the minimal inhibitory concentration (MIC) in the data set on Pseudomonas aeruginosa is more than 64 µg/mL; in data set [2], more than 64 µg/mL; in data set [3], 64 µg/mL (≈ 156 µM).
As for `CN[C@@H]1[C@H](O[C@H]2[C@H](O[C@H]3[C@H](O)[C@@H](O)[C@H](N=C(N)N)[C@@H](O)[C@@H]3N=C(N)N)O[C@@H](C)[C@]2(O)C=O)O[C@@H](CO)[C@H](O)[C@H]1O` [STREPTOMYCIN], the minimal inhibitory concentration (MIC) in data set [3] came out at 1 µg/mL (≈ 1.72 µM).
As for `O=C(Nc1ccc2nc(-c3ccc4ccccc4c3)[nH]c2c1)c1ccc(Nc2nc(-c3ccccc3)nc3ccccc23)cc1`, the MIC (with Staphylococcus aureus; in the data set with Klebsiella pneumoniae; against Mycobacteroides chelonae; in data set [1]; in the data set with Escherichia coli; with Acinetobacter baumannii) was more than 64 µg/mL throughout. Further, the values for the MIC (against Pseudomonas aeruginosa; in data set [2]; in data set [3]) were more than 64 µg/mL, more than 64 µg/mL and 64 µg/mL (≈ 110 µM), respectively.
In the case of `NNC(=O)c1ccncc1` [ISONIAZID], in data set [3], it took 0.03 µg/mL (≈ 0.219 µM) to inhibit growth (MIC).
As to `N#Cc1ccc(/C=C/c2nc3ccccc3c(=O)n2-c2ccc(C(=O)O)c(O)c2)cc1`, the figures for the MIC (in the data set with Staphylococcus aureus; in data set [3]) were 0.03 µg/mL (≈ 0.0733 µM) and 64 µg/mL (≈ 156 µM), respectively.
For the compound `COc1ccc(-c2nc(Nc3ccc(-c4nc5cc([N+](=O)[O-])ccc5[nH]4)cc3)c3ccccc3n2)cc1OC`, the minimum inhibitory concentration (MIC) was more than 64 µg/mL against Staphylococcus aureus; more than 64 µg/mL against Klebsiella pneumoniae; 8 µg/mL (≈ 15.4 µM) in the data set on Mycobacteroides chelonae; 4 µg/mL (≈ 7.71 µM) in [1]; more than 64 µg/mL in the data set with Escherichia coli; more than 64 µg/mL against Acinetobacter baumannii. Further, the values for the minimum inhibitory concentration (MIC) (against Pseudomonas aeruginosa; in data set [2]; in [3]) were more than 64 µg/mL, more than 64 µg/mL and 8 µg/mL (≈ 15.4 µM), respectively. Further, in data set [4], the selectivity ratio was determined as 12.5. Also, the CC50 at 72 h in data set [5] is 100 µg/mL (≈ 193 µM).
In the case of `Fc1ccc2[nH]c(-c3ccc(Nc4nc(-c5ccccc5)nc5ccccc45)cc3)nc2c1`, the minimal inhibitory concentration (MIC) with Staphylococcus aureus was 4 µg/mL (≈ 9.27 µM); in the data set on Klebsiella pneumoniae it was more than 64 µg/mL; against Mycobacteroides chelonae, 32 µg/mL (≈ 74.2 µM); in data set [1], more than 64 µg/mL; in the data set on Escherichia coli it was more than 64 µg/mL; in the data set with Acinetobacter baumannii, more than 64 µg/mL. The minimum inhibitory concentration (MIC) (with Pseudomonas aeruginosa; in [2]; in data set [3]) was more than 64 µg/mL each time. In data set [4], the selectivity ratio worked out at 10. Further, the CC50 at 72 h in [5] was 40 µg/mL (≈ 92.7 µM).
As for `COc1ccc(-c2nc(Nc3ccc(-c4nc5cc(Cl)ccc5[nH]4)cc3)c3ccccc3n2)cc1OC`, the MIC against Staphylococcus aureus was 16 µg/mL (≈ 31.5 µM); in the data set with Klebsiella pneumoniae, more than 64 µg/mL; in the data set with Mycobacteroides chelonae it was more than 64 µg/mL; in [1] it was more than 64 µg/mL; with Escherichia coli, more than 64 µg/mL; against Acinetobacter baumannii, more than 64 µg/mL. Also, the minimum inhibitory concentration (MIC) was more than 64 µg/mL in the data set on Pseudomonas aeruginosa, more than 64 µg/mL in [2] and 32 µg/mL (≈ 63 µM) in data set [3]. For the same compound, the selectivity ratio in data set [4] was more than 6.25. In data set [5], the half-maximal cytotoxic concentration (CC50) at 72 h was more than 100 µg/mL.
As to `CC[C@@H](CO)NCCN[C@@H](CC)CO` [ETHAMBUTOL], the lowest concentration to inhibit growth in data set [3] (MIC) was 1 µg/mL (≈ 4.89 µM).
`CO[C@H]1/C=C/O[C@@]2(C)Oc3c(C)c(O)c4c(O)c(c(/C=N/N5CCN(C)CC5)c(O)c4c3C2=O)NC(=O)/C(C)=C\C=C\[C@H](C)[C@H](O)[C@@H](C)[C@@H](O)[C@@H](C)[C@H](OC(C)=O)[C@@H]1C` [RIFAMPIN] came in with an MIC in data set [3] of 0.06 µg/mL (≈ 0.0729 µM).
